Reference: ChEMBL document CHEMBL1944514, “Fluorescence detection of single nucleotide polymorphisms using nucleic acid probe containing tricyclic base-linked acyclonucleoside” (Bioorg Med Chem Lett, 2012)
The source made the active and inactive calls. The calls are words filed in the database; no cut-off is given here.

How the values were obtained:
Assay type in all cases: nucleic-acid assay
Nucleic Acid [1] = assay: Binding affinity to 3'-r(CUUCCAGUUUCAUAGAGA)-5' RNA assessed as fluorescence quenching by spectrophotometry
Nucleic Acid [2] = assay: Binding affinity to 3'-r(CUUCCAGUUACAUAGAGA)-5' RNA assessed as change in melting temperature by spectrophotometry
Nucleic Acid [3] = assay: Binding affinity to 3'-r(CUUCCAGUUACAUAGAGA)-5' RNA assessed as fluorescence quenching by spectrophotometry
Nucleic Acid [4] = assay: Binding affinity to 3'-r(CUUCCAGUUGCAUAGAGA)-5' RNA assessed as fluorescence quenching by spectrophotometry
Nucleic Acid [5] = assay: Binding affinity to 3'-r(CUUCCAGUUUCAUAGAGA)-5' RNA assessed as change in melting temperature by spectrophotometry
Nucleic Acid [6] = assay: Binding affinity to 3'-r(CUUCCAGUUCCAUAGAGA)-5' RNA assessed as fluorescence quenching by spectrophotometry
Nucleic Acid [7] = assay: Binding affinity to 3'-r(CUUCCAGUUCCAUAGAGA)-5' RNA assessed as change in melting temperature by spectrophotometry
Nucleic Acid [8] = assay: Binding affinity to 3'-r(CUUCCAGUUGCAUAGAGA)-5' RNA assessed as change in melting temperature by spectrophotometry
Nucleic Acid [9] = assay: Binding affinity to 3'-r(CUUCCAGUUACAUAGAGA)-5' RNA assessed as fluorescence quenching measured post UV-irradiation by visual analysis
Outline: (§1)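 Solutions of the N-containing probe/RNA target duplex in Tm buffer were irradiated with a handheld UV lamp at 254, 302 or 365 nm. The emitted colour was judged by eye from photographs.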

Nucleic Acid [10] = assay: Binding affinity to 3'-r(CUUCCAGUUUCAUAGAGA)-5' RNA assessed as fluorescence quenching measured post UV-irradiation by visual analysis; outline: as §1

Activity (Nucleic Acid [1])	ΔTm (Nucleic Acid [2])	Activity (Nucleic Acid [3])	Activity (Nucleic Acid [4])	ΔTm (Nucleic Acid [5])	Activity (Nucleic Acid [6])	ΔTm (Nucleic Acid [7])	Activity (Nucleic Acid [8])	Activity (Nucleic Acid [5])	ΔTm (Nucleic Acid [8])	Activity (Nucleic Acid [9])	Activity (Nucleic Acid [10])	Activity (Nucleic Acid [2])	Activity (Nucleic Acid [7])	SMILES
Active	-3.9 °C	Active	inactive	-1.1 °C	Active	-3.2 °C	inactive	–	–	–	–	–	–	Cc1cn([C@H]2C[C@H](OP(=O)(O)OC[C@H]3O[C@@H](n4ccc(N)nc4=O)C[C@@H]3OP(=O)(O)OC[C@H]3O[C@@H](n4cnc5c(N)ncnc54)C[C@@H]3OP(=O)(O)OC[C@H]3O[C@@H](n4cnc5c(N)ncnc54)C[C@@H]3OP(=O)(O)OC[C@H]3O[C@@H](n4ccc(N)nc4=O)C[C@@H]3OP(=O)(O)OC[C@H](Cn3cnc4cc5c(N)nc(N)nc5nc43)OP(=O)(O)OC[C@H]3O[C@@H](n4cnc5c(=O)[nH]c(N)nc54)C[C@@H]3OP(=O)(O)CC[C@H]3O[C@@H](n4cc(C)c(=O)[nH]c4=O)C[C@@H]3OP(=O)(O)OC[C@H]3O[C@@H](n4cnc5c(N)ncnc54)C[C@@H]3OP(=O)(O)OC[C@H]3O[C@@H](n4cc(C)c(=O)[nH]c4=O)C[C@@H]3OP(=O)(O)OC[C@H]3O[C@@H](n4ccc(N)nc4=O)C[C@@H]3OP(=O)(O)OC[C@H]3O[C@@H](n4cc(C)c(=O)[nH]c4=O)C[C@@H]3OP(=O)(O)OC[C@H]3O[C@@H](n4ccc(N)nc4=O)C[C@@H]3OP(=O)(O)OC[C@H]3O[C@@H](n4cc(C)c(=O)[nH]c4=O)C[C@@H]3O)[C@@H](COP(=O)(O)O[C@H]3C[C@H](n4cnc5c(=O)[nH]c(N)nc54)O[C@@H]3COP(=O)(O)O[C@H]3C[C@H](n4cnc5c(=O)[nH]c(N)nc54)O[C@@H]3COP(=O)(O)O[C@H]3C[C@H](n4cnc5c(N)ncnc54)O[C@@H]3COP(=O)(O)O[C@H]3C[C@H](n4cnc5c(N)ncnc54)O[C@@H]3COP(=O)(O)O[C@H]3C[C@H](n4cnc5c(=O)[nH]c(N)nc54)O[C@@H]3CO)O2)c(=O)nc1N
inactive	-3.5 °C	Active	Active	–	Active	-3.4 °C	–	inactive	-2.9 °C	–	–	–	–	Cc1cn([C@H]2C[C@H](OP(=O)(O)OC[C@H]3O[C@@H](n4ccc(N)nc4=O)C[C@@H]3OP(=O)(O)OC[C@H]3O[C@@H](n4cnc5c(N)ncnc54)C[C@@H]3OP(=O)(O)OC[C@H]3O[C@@H](n4cnc5c(N)ncnc54)C[C@@H]3OP(=O)(O)OC[C@H](Cn3cnc4cc5c(N)nc(N)nc5nc43)OP(=O)(O)OC[C@H]3O[C@@H](n4cnc5c(N)ncnc54)C[C@@H]3OP(=O)(O)OC[C@H]3O[C@@H](n4cnc5c(=O)[nH]c(N)nc54)C[C@@H]3OP(=O)(O)CC[C@H]3O[C@@H](n4cc(C)c(=O)[nH]c4=O)C[C@@H]3OP(=O)(O)OC[C@H]3O[C@@H](n4cnc5c(N)ncnc54)C[C@@H]3OP(=O)(O)OC[C@H]3O[C@@H](n4cc(C)c(=O)[nH]c4=O)C[C@@H]3OP(=O)(O)OC[C@H]3O[C@@H](n4ccc(N)nc4=O)C[C@@H]3OP(=O)(O)OC[C@H]3O[C@@H](n4cc(C)c(=O)[nH]c4=O)C[C@@H]3OP(=O)(O)OC[C@H]3O[C@@H](n4ccc(N)nc4=O)C[C@@H]3OP(=O)(O)OC[C@H]3O[C@@H](n4cc(C)c(=O)[nH]c4=O)C[C@@H]3O)[C@@H](COP(=O)(O)O[C@H]3C[C@H](n4cnc5c(=O)[nH]c(N)nc54)O[C@@H]3COP(=O)(O)O[C@H]3C[C@H](n4cnc5c(=O)[nH]c(N)nc54)O[C@@H]3COP(=O)(O)O[C@H]3C[C@H](n4cnc5c(N)ncnc54)O[C@@H]3COP(=O)(O)O[C@H]3C[C@H](n4cnc5c(N)ncnc54)O[C@@H]3COP(=O)(O)O[C@H]3C[C@H](n4cnc5c(=O)[nH]c(N)nc54)O[C@@H]3CO)O2)c(=O)nc1N
Active	-6 °C	Active	inactive	-5.4 °C	Active	-6.5 °C	inactive	–	–	–	–	–	–	Cc1cn([C@H]2C[C@H](OP(=O)(O)OC[C@H]3O[C@@H](n4ccc(N)nc4=O)C[C@@H]3OP(=O)(O)OC[C@H]3O[C@@H](n4cnc5c(N)ncnc54)C[C@@H]3OP(=O)(O)OC[C@H]3O[C@@H](n4cnc5c(N)ncnc54)C[C@@H]3OP(=O)(O)OC[C@H](Cn3cnc4cc5c(N)nc(N)nc5nc43)OP(=O)(O)OC[C@H]3O[C@@H](n4ccc(N)nc4=O)C[C@@H]3OP(=O)(O)OC[C@H]3O[C@@H](n4cnc5c(=O)[nH]c(N)nc54)C[C@@H]3OP(=O)(O)CC[C@H]3O[C@@H](n4cc(C)c(=O)[nH]c4=O)C[C@@H]3OP(=O)(O)OC[C@H]3O[C@@H](n4cnc5c(N)ncnc54)C[C@@H]3OP(=O)(O)OC[C@H]3O[C@@H](n4cc(C)c(=O)[nH]c4=O)C[C@@H]3OP(=O)(O)OC[C@H]3O[C@@H](n4ccc(N)nc4=O)C[C@@H]3OP(=O)(O)OC[C@H]3O[C@@H](n4cc(C)c(=O)[nH]c4=O)C[C@@H]3OP(=O)(O)OC[C@H]3O[C@@H](n4ccc(N)nc4=O)C[C@@H]3OP(=O)(O)OC[C@H]3O[C@@H](n4cc(C)c(=O)[nH]c4=O)C[C@@H]3O)[C@@H](COP(=O)(O)O[C@H]3C[C@H](n4cnc5c(=O)[nH]c(N)nc54)O[C@@H]3COP(=O)(O)O[C@H]3C[C@H](n4cnc5c(=O)[nH]c(N)nc54)O[C@@H]3COP(=O)(O)O[C@H]3C[C@H](n4cnc5c(N)ncnc54)O[C@@H]3COP(=O)(O)O[C@H]3C[C@H](n4cnc5c(N)ncnc54)O[C@@H]3COP(=O)(O)O[C@H]3C[C@H](n4cnc5c(=O)[nH]c(N)nc54)O[C@@H]3CO)O2)c(=O)nc1N
Active	–	inactive	Active	1 °C	Active	-0.8 °C	–	–	-0.9 °C	inactive	Active	inactive	–	Cc1cn([C@H]2C[C@H](OP(=O)(O)OC[C@H]3O[C@@H](n4ccc(N)nc4=O)C[C@@H]3OP(=O)(O)OC[C@H]3O[C@@H](n4cnc5c(N)ncnc54)C[C@@H]3OP(=O)(O)OC[C@H]3O[C@@H](n4cnc5c(N)ncnc54)C[C@@H]3OP(=O)(O)OC[C@H]3O[C@@H](n4cc(C)c(=O)[nH]c4=O)C[C@@H]3OP(=O)(O)OC[C@H](Cn3cnc4cc5c(N)nc(N)nc5nc43)OP(=O)(O)OC[C@H]3O[C@@H](n4cnc5c(=O)[nH]c(N)nc54)C[C@@H]3OP(=O)(O)CC[C@H]3O[C@@H](n4cc(C)c(=O)[nH]c4=O)C[C@@H]3OP(=O)(O)OC[C@H]3O[C@@H](n4cnc5c(N)ncnc54)C[C@@H]3OP(=O)(O)OC[C@H]3O[C@@H](n4cc(C)c(=O)[nH]c4=O)C[C@@H]3OP(=O)(O)OC[C@H]3O[C@@H](n4ccc(N)nc4=O)C[C@@H]3OP(=O)(O)OC[C@H]3O[C@@H](n4cc(C)c(=O)[nH]c4=O)C[C@@H]3OP(=O)(O)OC[C@H]3O[C@@H](n4ccc(N)nc4=O)C[C@@H]3OP(=O)(O)OC[C@H]3O[C@@H](n4cc(C)c(=O)[nH]c4=O)C[C@@H]3O)[C@@H](COP(=O)(O)O[C@H]3C[C@H](n4cnc5c(=O)[nH]c(N)nc54)O[C@@H]3COP(=O)(O)O[C@H]3C[C@H](n4cnc5c(=O)[nH]c(N)nc54)O[C@@H]3COP(=O)(O)O[C@H]3C[C@H](n4cnc5c(N)ncnc54)O[C@@H]3COP(=O)(O)O[C@H]3C[C@H](n4cnc5c(N)ncnc54)O[C@@H]3COP(=O)(O)O[C@H]3C[C@H](n4cnc5c(=O)[nH]c(N)nc54)O[C@@H]3CO)O2)c(=O)nc1N
Active	-3.1 °C	Active	Active	-2.9 °C	inactive	–	–	–	-3 °C	–	–	–	inactive	Cc1cn([C@H]2C[C@H](OP(=O)(O)OC[C@H]3O[C@@H](n4ccc(N)nc4=O)C[C@@H]3OP(=O)(O)OC[C@H]3O[C@@H](n4cnc5c(N)ncnc54)C[C@@H]3OP(=O)(O)OC[C@H]3O[C@@H](n4cnc5c(N)ncnc54)C[C@@H]3OP(=O)(O)OC[C@H]3O[C@@H](n4cnc5c(=O)[nH]c(N)nc54)C[C@@H]3OP(=O)(O)OC[C@H](Cn3cnc4cc5c(N)nc(N)nc5nc43)OP(=O)(O)OC[C@H]3O[C@@H](n4cnc5c(=O)[nH]c(N)nc54)C[C@@H]3OP(=O)(O)CC[C@H]3O[C@@H](n4cc(C)c(=O)[nH]c4=O)C[C@@H]3OP(=O)(O)OC[C@H]3O[C@@H](n4cnc5c(N)ncnc54)C[C@@H]3OP(=O)(O)OC[C@H]3O[C@@H](n4cc(C)c(=O)[nH]c4=O)C[C@@H]3OP(=O)(O)OC[C@H]3O[C@@H](n4ccc(N)nc4=O)C[C@@H]3OP(=O)(O)OC[C@H]3O[C@@H](n4cc(C)c(=O)[nH]c4=O)C[C@@H]3OP(=O)(O)OC[C@H]3O[C@@H](n4ccc(N)nc4=O)C[C@@H]3OP(=O)(O)OC[C@H]3O[C@@H](n4cc(C)c(=O)[nH]c4=O)C[C@@H]3O)[C@@H](COP(=O)(O)O[C@H]3C[C@H](n4cnc5c(=O)[nH]c(N)nc54)O[C@@H]3COP(=O)(O)O[C@H]3C[C@H](n4cnc5c(=O)[nH]c(N)nc54)O[C@@H]3COP(=O)(O)O[C@H]3C[C@H](n4cnc5c(N)ncnc54)O[C@@H]3COP(=O)(O)O[C@H]3C[C@H](n4cnc5c(N)ncnc54)O[C@@H]3COP(=O)(O)O[C@H]3C[C@H](n4cnc5c(=O)[nH]c(N)nc54)O[C@@H]3CO)O2)c(=O)nc1N
